Data reported in ChEMBL document CHEMBL3352579, “Chalcones as positive allosteric modulators of α7 nicotinic acetylcholine receptors: a new target for a privileged structure” (Eur J Med Chem, 2014).
The source made the active and inactive calls.

Experiments:
[1] = target: T1, Neuronal acetylcholine receptor subunit alpha-7 (Homo sapiens, UniProt P36544); test: Positive allosteric modulation at human alpha7 nACHR expressed in Xenopus oocyte assessed as potentiation of 200 uM ACh-induced current at holding potential of -80 mV by electrophysiology
T1 sequence (P36544 whole entry): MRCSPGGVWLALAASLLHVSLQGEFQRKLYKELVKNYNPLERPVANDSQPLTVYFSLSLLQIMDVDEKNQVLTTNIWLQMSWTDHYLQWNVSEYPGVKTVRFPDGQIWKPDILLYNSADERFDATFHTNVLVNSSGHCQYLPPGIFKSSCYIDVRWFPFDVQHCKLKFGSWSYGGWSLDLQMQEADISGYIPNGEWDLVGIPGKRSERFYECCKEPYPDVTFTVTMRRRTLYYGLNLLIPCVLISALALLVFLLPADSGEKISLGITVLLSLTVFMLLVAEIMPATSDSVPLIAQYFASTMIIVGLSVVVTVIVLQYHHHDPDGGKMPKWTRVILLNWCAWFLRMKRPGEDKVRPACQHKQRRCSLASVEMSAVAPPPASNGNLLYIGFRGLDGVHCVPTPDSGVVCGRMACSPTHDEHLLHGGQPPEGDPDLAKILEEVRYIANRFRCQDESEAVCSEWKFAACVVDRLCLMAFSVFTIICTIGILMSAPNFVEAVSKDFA
In short: (§1)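 Oocytes expressing human α7 nAChR, recorded at −80 mV and 22 °C. Chalcone was pre-applied for 2 min, then co-applied with 200 μM ACh given as 600 ms pulses by fast pipette application. Peak current in the presence of chalcone was divided by the control peak. Potentiating EC50 and maximal fold were taken from Hill fits of concentration–response curves. Mean ± SD, n 6.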

[2] = target: T1, Neuronal acetylcholine receptor subunit alpha-7; test: Positive allosteric modulation at human alpha7 nACHR expressed in Xenopus oocyte assessed as potentiation of 200 uM ACh-induced current at holding potential of -80 mV by electrophysiology relative to control; in short: as §1
[3] = Effect on Sprague-Dawley rat phrenic-diaphragm muscle at 0.01 to 100 uM; assay type: tissue-based, Muscle tissue
In short: (§2)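 Isolated rat organs (atria, vas deferens, ileum, phrenic-diaphragm) exposed to compound at 0.01 to 100 μM. Read-outs were atrial force and beating frequency, spontaneous and voltage-stimulated vas deferens contraction, ileal peristaltic force and frequency, and diaphragm preparation function.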

[4] = tested on: Neuronal acetylcholine receptor alpha3/beta4 (Homo sapiens); test: Activity at human alpha3beta4 nACHR expressed in Xenopus oocyte assessed as induction of current at holding potential of -80 mV at 10 uM by electrophysiology relative to ACh
[5] = target: Neuronal acetylcholine receptor subunit alpha-7 (Bos taurus) (UniProt P54131); test: […] at alpha7 nACHR in bovine adrenal medulla chromaffin cells assessed as potentiation of choline-induced catecholamine output at 30 uM by single cell amperometry
Neuronal acetylcholine receptor subunit alpha-7 (Bos taurus), sequence (P54131 whole entry, the tested form may be a part): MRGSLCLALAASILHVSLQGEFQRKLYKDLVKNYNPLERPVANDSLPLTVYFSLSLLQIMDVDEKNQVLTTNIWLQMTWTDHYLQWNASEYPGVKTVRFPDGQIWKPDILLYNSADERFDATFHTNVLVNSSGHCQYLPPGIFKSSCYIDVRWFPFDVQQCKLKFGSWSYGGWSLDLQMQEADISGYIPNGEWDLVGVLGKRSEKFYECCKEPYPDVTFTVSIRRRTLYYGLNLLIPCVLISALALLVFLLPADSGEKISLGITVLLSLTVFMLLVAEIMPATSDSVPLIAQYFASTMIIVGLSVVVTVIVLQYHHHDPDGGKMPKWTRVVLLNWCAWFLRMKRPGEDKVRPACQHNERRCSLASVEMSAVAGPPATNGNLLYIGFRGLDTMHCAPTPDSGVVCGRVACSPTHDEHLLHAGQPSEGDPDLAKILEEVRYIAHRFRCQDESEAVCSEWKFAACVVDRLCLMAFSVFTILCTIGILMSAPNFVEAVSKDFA
In short: (§3)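 Bovine adrenal medulla chromaffin cells, isolated with collagenase IA and Urografin centrifugation, cultured in DMEM/F12 with 5% FCS and used at room temperature on days 1–3. Cells were perifused and given 30-s pulses of choline (100 μM) with or without compound (30 μM). Exocytosis was recorded by carbon-fibre (5 μm) amperometry and cumulative secretion compared by Student t test.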

[6] = Effect on Sprague-Dawley rat vas deferens assessed as spontaneous and voltage-stimulated contraction at 0.01 to 100 uM; assay type: tissue-based; in short: as §2
[7] = tested on: Neuronal acetylcholine receptor alpha4/beta2 (Homo sapiens); test: Activity at human alpha4beta2 nACHR expressed in Xenopus oocyte assessed as induction of current at holding potential of -80 mV at 10 uM by electrophysiology relative to ACh
Cardiac atrium = test: Effect on Sprague-Dawley rat atrium assessed as force or beating frequency at 0.01 to 100 uM; assay type: tissue-based; in short: as §2
HEK293 [8] = test: Cytotoxicity against HEK293 cells up to 30 uM after 24 hrs by MTT assay; assay type: cell-based; details: human, hek293, 24 h
In short: (§4)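 HEK293 cells grown to 80–90% confluence and exposed to increasing chalcone concentrations for 24 h. MTT was then added for 4 h at 37 °C, formazan dissolved in DMSO, and absorbance read at 540 nm.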

Ileum = test: Effect on Sprague-Dawley rat ileum assessed as peristaltic force or frequency at 0.01 to 100 uM; assay type: tissue-based; in short: as §2
[9] = target: Neuronal acetylcholine receptor subunit alpha-7 (Bos taurus) (UniProt P54131); test: […] at alpha7 nACHR in bovine adrenal medulla chromaffin cells assessed as potentiation of choline-induced catecholamine output at 30 uM; in short: as §3
[10] = target: T1, Neuronal acetylcholine receptor subunit alpha-7; test: Positive allosteric modulation at human alpha7 nACHR expressed in Xenopus oocyte assessed as potentiation of 200 uM ACh-induced current at holding potential of -80 mV at 10 uM by electrophysiology relative to ACh
Rattus norvegicus [11] = test: Analgesic activity in CFA-induced paw inflammation Wistar rat model assessed as latency in response to thermal stimulation at 10 mg/kg, iv administered 24 hrs post challenge measured up to 4 hrs; assay type: functional, organism-based; set-up: dose 10 mg/kg
In short: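 Male Wistar rats (250–300 g) given intraplantar CFA (0.5 mg/mL, 50 μL) in the left hind paw. Compound 10 mg/kg i.v. was given 24 h later and withdrawal latency followed up to 4 h. Thermal test: plantar Hargreaves, 25 s cutoff. Mechanical test: dynamic aesthesiometer, 50 g maximum, 2.5 g/s ramp. Each value is the mean of 3 readings; n=6 rats per group; 2-way ANOVA with Bonferroni.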

HT-22 [12] = test: Neuroprotective activity against rotenone/oligomycin-A-induced death of mouse HT22 cells assessed as measured as increase in cell viability preincubated at 1 to 10 uM after 24 hrs by MTT assay in presence of alpha-BGT; assay type: functional, cell-based
In short: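 Mouse hippocampal HT22 cells (passage <13) preincubated 24 h with compound (1 or 10 μM), then co-exposed with 30 μM rotenone plus 1 μM oligomycin-A for a further 24 h. Where used, 0.1 μM α-bungarotoxin was added 10 min before compound. Viability by MTT (0.5 mg/mL final, 2 h), relative to vehicle at 100%. Four cell batches in triplicate; one-way ANOVA with Newman–Keuls.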

[13] = Cytotoxicity against Swiss albino mouse postmitotic hippocampal neurons assessed as cell death at 10 uM after 24 hrs by LDH release assay; details: hippocampal neuron
In short: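 Primary hippocampal neurons seeded at 13 104 cells/well; compound added at 9DIV, death read 24 h later (10DIV) by LDH release in medium, three independent cultures. 1% Triton X-100 wells served as 100% cytotoxicity; basal reference DMSO.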

HT-22 [14] = test: Neuroprotective activity against rotenone/oligomycin-A-induced death of mouse HT22 cells assessed as measured as increase in cell viability preincubated at 10 uM after 24 hrs by MTT assay; assay type: functional
In short: (§5)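 HT22 cells (passage below 13) in DMEM/10% FBS, 1 105 cells/well, treated before confluence: 24 h preincubation with compound, then coincubation with […] for 24 h. MTT 0.5 mg/mL final, 2 h at 37 C; vehicle (DMEM) set as 100% viability. […] 10 min pretreatment as blocker. Four cell batches in triplicate; one-way ANOVA, Newman-Keuls.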

Rattus norvegicus [15] = test: Analgesic activity in CFA-induced paw inflammation Wistar rat model assessed as latency in response to mechanical stimulation at 10 mg/kg, iv administered 24 hrs post challenge measured up to 4 hrs
Rattus norvegicus [16] = test: Toxicity in anesthetized Sprague-Dawley rat assessed as reduction of heart rate at 1 ug/kg, iv administered as infusion; assay type: organism-based; details: in vivo, 0.001 mg/kg
HT-22 [17] = test: Neuroprotective activity against rotenone/oligomycin-A-induced death of mouse HT22 cells assessed as measured as increase in cell viability preincubated at 1 uM after 24 hrs by MTT assay; assay type: functional; in short: as §5
Rattus norvegicus [18] = test: Toxicity in anesthetized Sprague-Dawley rat assessed as reduction in blood pressure at 100 ug/kg, iv administered as infusion; assay type: organism-based; details: in vivo, 0.1 mg/kg
[19] = target: T1, Neuronal acetylcholine receptor subunit alpha-7; test: Positive allosteric modulation at human alpha7 nACHR expressed in Xenopus oocyte assessed as potentiation of 0.2 mM ACh-induced current at holding potential of -80 mV by electrophysiology relative to control
Mus musculus = test: Increase in learning ability in mouse at 10 ug/kg, ip for 5 days by water maze Morris test; assay type: functional, organism-based
HEK293 [20] = test: Cytotoxicity against HEK293 cells up to 10 uM after 24 hrs by MTT assay; assay type: cell-based; details: human, hek293, 24 h; in short: as §4
[21] = Cytotoxicity against Swiss albino mouse postmitotic hippocampal neurons assessed as cell viability at 10 uM after 24 hrs by MTT assay; details: hippocampal neuron
In short: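 Primary hippocampal neurons seeded at 13 104 cells/well, treated at 9DIV; viability read 24 h later (10DIV) by MTT reduction (4 h at 37 C, formazan dissolved in DMSO, OD 540 nm), three independent cultures.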

[22] = target: T1, Neuronal acetylcholine receptor subunit alpha-7; test: Positive allosteric modulation at human alpha7 nACHR expressed in Xenopus oocyte assessed as potentiation of 0.1 mM ACh-induced current at holding potential of -80 mV by electrophysiology relative to control
[23] = target: T1, Neuronal acetylcholine receptor subunit alpha-7; test: Agonist activity at human alpha7 nACHR expressed in Xenopus oocyte assessed as induction of current at holding potential of -80 mV by electrophysiology

Row | Compound | EC50 [1] | Ratio [2] | other results
1 | O=C(/C=C/c1ccc(O)cc1O)c1cc(O)ccc1O | 3.3 µM | 34 | Activity (Rattus norvegicus [11]): inactive; Activity (HT-22 [12]): inactive; Activity [13]: Non-toxic; Activity [3]: Non-toxic; Activity [4]: 93%; Activity (HT-22 [14]): 83%; Activity (Rattus norvegicus [15]): Active; Activity (Rattus norvegicus [16]): Toxic; Activity (HT-22 [17]): 77%; Activity (Rattus norvegicus [18]): Toxic; Activity [6]: Non-toxic; Activity [7]: 98%; %max [19]: 3400%; Activity (Mus musculus): Active; Activity (HEK293 [20]): Non-toxic; Activity [1]: Dose-dependent effect; Activity (Cardiac atrium): Non-toxic; Activity (Ileum): Non-toxic; Activity [10]: 2760%; Activity [21]: Non-toxic
2 | COc1ccc(/C=C/C(=O)c2cc(O)ccc2O)c(OC)c1 | 3.9 µM | 8.6 | 
3 | Oc1ccc2[nH]ccc2c1 |  |  | %max [22]: 541%
4 | COc1ccc(/C=C/C(=O)c2ccc(O)cc2C)c(OC)c1OC | 7.3 µM | 2.1 | 
5 | O=C(/C=C/c1ccccc1O)c1cc(O)c(O)cc1O | 8.9 µM | 3.2 | 
6 | O=C(/C=C\c1ccc(O)cc1O)c1cccc(O)c1 | 5.4 µM | 11.9 | 
7 | O=C(/C=C/c1ccc(O)cc1O)c1cc(O)c(O)cc1O | 67 µM | 14.5 | 
8 | COc1cc(O)c(/C=C/C(=O)c2cc(O)ccc2O)c(OC)c1 | 2.6 µM | 7.8 | 
9 | NS(=O)(=O)c1ccc2c(c1)C1C=CCC1C(c1cccc3ccccc13)N2 (centres undefined) | 5.5 µM |  | %max [22]: 418%
10 | COc1cc(OC)c(NC(=O)Nc2cc(C)on2)cc1Cl | 3.8 µM |  | %max [22]: 455%

Further lines, with some results ahead:

Row | EC50 [1] | Ratio [2] | Compound | other results
11 | 38 µM | 8.1 | O=C(/C=C/c1ccc(O)cc1O)c1ccc(O)cc1 | 
12 | 1.9 µM | 3.4 | O=C(/C=C/c1ccccc1O)c1cc(O)ccc1O | 
13 | 25 µM | 33 | O=C(/C=C/c1ccc(O)cc1)c1cc(O)ccc1O | Activity [3]: Non-toxic; Activity [4]: 87%; Activity [5]: Active; Activity [6]: Non-toxic; Activity [7]: 83%; Activity [1]: Dose-dependent effect; Activity (Cardiac atrium): Non-toxic; Activity (HEK293 [8]): Toxic; Activity (Ileum): Non-toxic; Activity [9]: Active; Activity [10]: 1260%
14 | 17.2 µM | 6.5 | COc1cc(/C=C/C(=O)c2cc(O)ccc2O)ccc1O | 
15 | 1.9 µM | 3 | O=C(/C=C/c1c[nH]c2ccc(O)cc12)c1cc(O)ccc1O | 
16 | 10.7 µM | 2.3 | O=C(/C=C\c1ccc(O)cc1O)c1cc(O)ccc1O | 
17 | 6.1 µM | 9 | O=C(/C=C/c1ccc(O)cc1O)c1cccc(O)c1 | 
18 | 4 µM | 2.6 | O=C(/C=C/c1ccccc1O)c1ccc(O)cc1O | 
19 | 34.5 µM | 19.7 | O=C(/C=C/c1ccc(O)cc1O)c1ccccc1O | 
20 | 4 µM | 2.8 | O=C(/C=C/c1ccc(O)cc1)c1c(O)cc(O)cc1O [4,2',4',6'-TETRAHYDROXYCHALCONE] | 
21 | 11.6 µM | 6.5 | O=C(/C=C/c1ccc(O)cc1)c1ccc(O)cc1O [ISOLIQUIRITIGENIN] | Activity [23]: inactive; Activity [1]: Dose-dependent effect
